From ChEMBL document CHEMBL5257040, “Discovery of VU2957 (Valiglurax): An mGlu4 Positive Allosteric Modulator Evaluated as a Preclinical Candidate for the Treatment of Parkinson's Disease” (ACS Med Chem Lett, 2019)
≈ marks a conversion by molar mass, not a printed value.

Experiments:
[1] = Elimination half life in Cynomolgus monkey at 0.2 mg/kg, iv and measured upto 24 hrs by LC-MS/MS analysis; type: ADME, organism-based, Macaca fascicularis; settings: in vivo, read-out: beta t1/2 (converted)
Summary of the method: (§1)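 Single intravenous doses: mouse 1 mg/kg, SD rat 0.2 mg/kg, beagle dog 0.5 mg/kg, cynomolgus monkey 0.2 mg/kg. Plasma clearance, Vss and elimination half-life came from the plasma profiles. Values are means of two to three animals.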

[2] = Lipophilicity, logP of the compound; type: physicochemical; settings: octanol/water
Cytochrome P450 3A4 [3] = biological target: T1, Cytochrome P450 3A4 (Homo sapiens, UniProt P08684); test: Inhibition of CYP3A4 in human liver microsomes using midazolam as substrate preincubated for 15 mins followed by NADPH addition and measured after 8 mins by LC/MS/MS analysis; type: ADME, Microsome
[4] = Volume of distribution at steady state in Sprague-Dawley rat at 0.2 mg/kg, iv and measured upto 24 hrs by LC-MS/MS analysis; type: ADME, organism-based; settings: in vivo, read-out: Vdss
Summary of the method: (§2)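 Single-dose iv and oral PK in separate arms: mouse 1 mg/kg iv / 3 mg/kg po, SD rat 0.2/3, beagle 0.5/3, cynomolgus 0.2/3 mg/kg. Plasma parameters (Vss, Tmax, F) are means of two to three animals per species.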

[5] = Cmax in Cynomolgus monkey at 3 mg/kg, po and measured upto 24 hrs by LC-MS/MS analysis; type: ADME, organism-based, Macaca fascicularis; design: dose 3 mg/kg, time < 24 hrs, route po; settings: in vivo
Summary of the method: (§3)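 Single oral 3 mg/kg dose in mouse, SD rat, beagle and cyno. Cmax is the peak total plasma concentration. Values are means of two to three animals.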

[6] = Metabolic stability in dog liver microsomes assessed as intrinsic clearance at 1 uM preincubated for 5 mins followed by NADPH addition and measured for 45 mins by LC/MS/MS analysis; type: ADME, Canis lupus familiaris, Microsome; settings: time 50 min, read-out: CLH
[7] = Cmax in CD-1 mouse plasma at 3 mg/kg, po and measured upto 24 hrs by LC-MS/MS analysis; type: ADME, organism-based; design: time < 24 hrs, dose 3 mg/kg, route po; summary of the method: as §3
[8] = Unbound brain-to-plasma concentration ratio in cynomolgus monkey at 0.2 mg/kg, iv and measured upto 1 hrs by LC-MS/MS analysis; type: ADME, organism-based, Macaca fascicularis; settings: read-out: K(p,uu,brain)
[9] = Metabolic stability in cynomolgus monkey liver microsomes assessed as intrinsic clearance at 1 uM preincubated for 5 mins followed by NADPH addition and measured for 45 mins by LC/MS/MS analysis; type: ADME, Macaca fascicularis, Microsome; settings: time 50 min, read-out: CLH
[10] = biological target: Aryl hydrocarbon receptor (Homo sapiens, UniProt P35869); test: Activation of human AhR
[11] = Solubility of compound in FaSSGF; type: ADME
Cytochrome P450 2C9 = Cytochrome P450 2C9 (Homo sapiens, UniProt P11712); test: Inhibition of CYP2C9 in human liver microsomes using […] as substrate preincubated for 15 mins followed by NADPH addition and measured after 8 mins by LC/MS/MS analysis; type: ADME, Microsome
[12] = Elimination half life in Sprague-Dawley rat at 0.2 mg/kg, iv and measured upto 24 hrs by LC-MS/MS analysis; type: ADME, organism-based; settings: in vivo, read-out: beta t1/2 (converted); summary of the method: as §1
[13] = biological target: Metabotropic glutamate receptor 7 (Rattus norvegicus, UniProt P35400); test: Positive allosteric modulator activity at rat mGlu7 in human HEK cells co-expressing […] assessed as increase in by thallium flux preincubated for 2.5 mins followed by gluatamate addition by thallium flux assay; type: cell-based
Cytochrome P450 3A4 [14] = biological target: T1, Cytochrome P450 3A4; test: Induction of CYP3A4 in human hepatocytes; type: ADME, cell-based
Summary of the method: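 CYP1A2, 2B6 and 3A4 induction measured in human hepatocytes.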

[15] = Brain to plasma permeability coefficient, Kp in CD-1 mouse plasma at 1 mg/kg,iv and measured upto 24 hrs by LC-MS/MS analysis; type: ADME, organism-based
Summary of the method: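 Total brain to total plasma partition coefficient (Kp) measured in mouse, SD rat and cynomolgus monkey. The unbound ratio (Kp,uu) was corrected with brain homogenate binding. Values are means of two to three animals.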

[16] = Tmax in Beagle dog at 3 mg/kg, po and measured upto 24 hrs by LC-MS/MS analysis; type: ADME, organism-based, Canis lupus familiaris; settings: in vivo; summary of the method: as §2
[17] = biological target: Metabotropic glutamate receptor 2 (Rattus norvegicus, UniProt P31421); test: Positive allosteric modulator activity at rat mGlu2 in human HEK cells co-expressing […] assessed as increase in by thallium flux preincubated for 2.5 mins followed by gluatamate addition by thallium flux assay; type: cell-based
[18] = AUC (0 to infinity) in Cynomolgus monkey at 3 mg/kg, po and measured upto 24 hrs by LC-MS/MS analysis; type: ADME, organism-based, Macaca fascicularis; design: time < 24 hrs, dose 3 mg/kg, route po; settings: in vivo
Summary of the method: (§4)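 Single oral 3 mg/kg dose in mouse, SD rat, beagle dog and cynomolgus monkey. Total plasma exposure after the oral dose gave Cmax, Tmax, AUC0-inf and F. Values are means of two to three animals.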

[19] = Clearance in Beagle dog plasma at 0.5 mg/kg, iv and measured upto 24 hrs by LC-MS/MS analysis; type: ADME, organism-based, Canis lupus familiaris; summary of the method: as §1
[20] = Genotoxicity in Salmonella typhimurium TA98 by Ames test; type: toxicity; settings: salmonella enterica subsp. enterica serovar typhimurium
Summary of the method: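 Ames bacterial reverse mutation test in strains TA98 and […], run with and without S9 metabolic activation.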

[21] = AUC (0 to infinity) in Sprague-Dawley rat at 3 mg/kg, po and measured upto 24 hrs by LC-MS/MS analysis; type: ADME, organism-based; design: time < 24 hrs, dose 3 mg/kg, route po; settings: in vivo; summary of the method: as §4
Kv4.3/KChIP2 = Kv4.3/KChIP2 (Homo sapiens, UniProt Q9NS61+Q9UK17); test: Inhibition of Kv4.3/KChIP2 (unknown origin) at 10 uM; type: toxicity
Summary of the method: (§5)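 Cardiac ion channel electrophysiology (functional EP) panel, with percent inhibition measured at 10 μM.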

Kv1.5 = Kv1.5 (Homo sapiens, UniProt P22460); test: Inhibition of Kv1.5 (unknown origin) at 10 uM; type: toxicity; summary of the method: as §5
[22] = Elimination half life in CD-1 mouse plasma at 1 mg/kg, iv and measured upto 24 hrs by LC-MS/MS analysis; type: ADME, organism-based; settings: read-out: beta t1/2 (converted); summary of the method: as §1
Nav1.5 = Nav1.5 (Homo sapiens, UniProt Q14524); test: Inhibition of Nav1.5 (unknown origin) at 10 uM; type: toxicity
Summary of the method: (§6)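 Eurofins Cardiac Profiler functional electrophysiology panel of potassium, calcium and sodium cardiac ion channels, including hERG. Compound tested at 10 μM, reported as percent inhibition.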

[23] = Unbound brain-to-plasma concentration ratio in Sprague-Dawley rat at 0.2 mg/kg, iv and measured upto 24 hrs by LC-MS/MS analysis; type: ADME, organism-based; settings: read-out: K(p,uu,brain)
hERG (KCNH2) = hERG (KCNH2) (Homo sapiens, UniProt Q12809); test: Inhibition of human ERG at 10 uM; type: toxicity; summary of the method: as §6
[24] = Clearance in Sprague-Dawley rat plasma at 0.2 mg/kg, iv and measured upto 24 hrs by LC-MS/MS analysis; type: ADME, organism-based; summary of the method: as §1
[25] = Unbound drug concentration in Sprague-Dawley rat brain at 0.2 mg/kg, iv and measured upto 24 hrs by LC-MS/MS analysis; type: ADME, organism-based
[26] = biological target: Metabotropic glutamate receptor 4 (Rattus norvegicus) (UniProt P31423); test: Positive allosteric modulator activity at rat mGlu4 in human HEK cells co-expressing […] assessed as maximum increase in by thallium flux preincubated for 2.5 mins followed by gluatamate addition and measured for 2 mins by thallium flux assay; type: cell-based; settings: filed as positive allosteric modulator, time 4.5 min
[27] = biological target: Nuclear receptor subfamily 1 group I member 2 (Rattus norvegicus, UniProt Q9R1A7); test: Activation of rat PXR
Nuclear receptor subfamily 1 group I member 2, sequence (Q9R1A7 whole entry): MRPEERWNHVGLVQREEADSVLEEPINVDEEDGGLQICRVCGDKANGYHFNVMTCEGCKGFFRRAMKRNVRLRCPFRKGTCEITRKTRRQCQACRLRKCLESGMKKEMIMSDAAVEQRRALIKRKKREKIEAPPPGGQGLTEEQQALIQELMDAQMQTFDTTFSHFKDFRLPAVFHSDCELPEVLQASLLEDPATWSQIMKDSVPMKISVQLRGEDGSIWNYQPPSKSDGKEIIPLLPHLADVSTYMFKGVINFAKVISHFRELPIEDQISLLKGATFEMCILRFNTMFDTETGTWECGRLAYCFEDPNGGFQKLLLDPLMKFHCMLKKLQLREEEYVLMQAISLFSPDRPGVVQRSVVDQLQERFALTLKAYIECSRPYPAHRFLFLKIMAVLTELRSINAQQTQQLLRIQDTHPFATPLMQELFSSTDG

T1 sequence (P08684 whole entry): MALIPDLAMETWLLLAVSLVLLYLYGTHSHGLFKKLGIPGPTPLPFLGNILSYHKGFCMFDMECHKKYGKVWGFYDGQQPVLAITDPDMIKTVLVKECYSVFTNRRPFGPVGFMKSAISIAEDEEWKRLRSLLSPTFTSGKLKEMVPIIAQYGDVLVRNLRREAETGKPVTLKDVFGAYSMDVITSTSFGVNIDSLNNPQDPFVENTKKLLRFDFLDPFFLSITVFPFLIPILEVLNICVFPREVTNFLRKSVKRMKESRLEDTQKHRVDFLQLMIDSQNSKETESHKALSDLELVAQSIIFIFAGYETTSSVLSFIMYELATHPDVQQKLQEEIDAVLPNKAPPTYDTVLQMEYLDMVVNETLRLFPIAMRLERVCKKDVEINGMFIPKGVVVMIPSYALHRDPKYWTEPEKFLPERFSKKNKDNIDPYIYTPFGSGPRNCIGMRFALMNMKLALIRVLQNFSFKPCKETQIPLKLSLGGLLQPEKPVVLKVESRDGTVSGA
Cytochrome P450 2C9, sequence (P11712 whole entry): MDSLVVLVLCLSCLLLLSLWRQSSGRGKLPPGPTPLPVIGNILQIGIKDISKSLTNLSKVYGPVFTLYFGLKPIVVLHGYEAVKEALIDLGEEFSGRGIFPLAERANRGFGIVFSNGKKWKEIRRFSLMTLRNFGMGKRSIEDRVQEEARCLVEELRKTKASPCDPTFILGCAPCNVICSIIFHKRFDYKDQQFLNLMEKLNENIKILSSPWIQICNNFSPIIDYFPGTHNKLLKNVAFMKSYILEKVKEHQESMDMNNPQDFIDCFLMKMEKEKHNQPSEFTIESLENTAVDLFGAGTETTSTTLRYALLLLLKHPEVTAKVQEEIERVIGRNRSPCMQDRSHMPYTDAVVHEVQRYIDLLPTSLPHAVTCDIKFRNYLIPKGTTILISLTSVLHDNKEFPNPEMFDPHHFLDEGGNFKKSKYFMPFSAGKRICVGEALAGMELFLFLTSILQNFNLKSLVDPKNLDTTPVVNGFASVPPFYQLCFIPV
hERG (KCNH2), sequence (Q12809 whole entry): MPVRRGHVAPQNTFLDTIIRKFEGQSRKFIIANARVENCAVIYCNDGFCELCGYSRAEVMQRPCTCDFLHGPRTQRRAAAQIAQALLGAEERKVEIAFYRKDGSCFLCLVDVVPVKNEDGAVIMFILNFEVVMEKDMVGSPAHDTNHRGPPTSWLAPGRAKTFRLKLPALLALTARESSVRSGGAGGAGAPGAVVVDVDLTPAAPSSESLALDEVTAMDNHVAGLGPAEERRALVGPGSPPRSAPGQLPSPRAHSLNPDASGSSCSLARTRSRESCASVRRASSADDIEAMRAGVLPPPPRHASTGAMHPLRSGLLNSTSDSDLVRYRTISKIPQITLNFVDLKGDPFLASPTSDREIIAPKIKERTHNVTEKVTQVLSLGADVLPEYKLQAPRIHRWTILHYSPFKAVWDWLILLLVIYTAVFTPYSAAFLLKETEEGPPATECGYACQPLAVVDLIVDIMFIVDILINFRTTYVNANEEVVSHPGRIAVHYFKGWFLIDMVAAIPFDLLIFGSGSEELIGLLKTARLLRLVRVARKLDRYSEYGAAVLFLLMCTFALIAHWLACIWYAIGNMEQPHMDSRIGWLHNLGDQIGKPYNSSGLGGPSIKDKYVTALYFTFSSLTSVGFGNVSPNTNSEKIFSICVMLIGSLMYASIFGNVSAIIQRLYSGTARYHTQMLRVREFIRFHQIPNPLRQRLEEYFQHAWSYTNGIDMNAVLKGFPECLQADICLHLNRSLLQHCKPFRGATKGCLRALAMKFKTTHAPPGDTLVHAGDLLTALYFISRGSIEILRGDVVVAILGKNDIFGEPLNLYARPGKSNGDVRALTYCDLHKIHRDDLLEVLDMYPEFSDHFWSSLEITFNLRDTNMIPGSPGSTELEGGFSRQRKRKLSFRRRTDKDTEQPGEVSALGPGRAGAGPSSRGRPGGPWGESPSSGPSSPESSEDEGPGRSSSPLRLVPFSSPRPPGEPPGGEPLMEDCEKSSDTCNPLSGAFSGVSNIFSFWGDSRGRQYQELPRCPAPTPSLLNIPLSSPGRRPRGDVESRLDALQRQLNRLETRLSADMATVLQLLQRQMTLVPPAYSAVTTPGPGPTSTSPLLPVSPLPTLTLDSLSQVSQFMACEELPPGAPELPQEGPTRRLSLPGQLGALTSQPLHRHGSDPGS
Nav1.5, sequence (Q14524 whole entry): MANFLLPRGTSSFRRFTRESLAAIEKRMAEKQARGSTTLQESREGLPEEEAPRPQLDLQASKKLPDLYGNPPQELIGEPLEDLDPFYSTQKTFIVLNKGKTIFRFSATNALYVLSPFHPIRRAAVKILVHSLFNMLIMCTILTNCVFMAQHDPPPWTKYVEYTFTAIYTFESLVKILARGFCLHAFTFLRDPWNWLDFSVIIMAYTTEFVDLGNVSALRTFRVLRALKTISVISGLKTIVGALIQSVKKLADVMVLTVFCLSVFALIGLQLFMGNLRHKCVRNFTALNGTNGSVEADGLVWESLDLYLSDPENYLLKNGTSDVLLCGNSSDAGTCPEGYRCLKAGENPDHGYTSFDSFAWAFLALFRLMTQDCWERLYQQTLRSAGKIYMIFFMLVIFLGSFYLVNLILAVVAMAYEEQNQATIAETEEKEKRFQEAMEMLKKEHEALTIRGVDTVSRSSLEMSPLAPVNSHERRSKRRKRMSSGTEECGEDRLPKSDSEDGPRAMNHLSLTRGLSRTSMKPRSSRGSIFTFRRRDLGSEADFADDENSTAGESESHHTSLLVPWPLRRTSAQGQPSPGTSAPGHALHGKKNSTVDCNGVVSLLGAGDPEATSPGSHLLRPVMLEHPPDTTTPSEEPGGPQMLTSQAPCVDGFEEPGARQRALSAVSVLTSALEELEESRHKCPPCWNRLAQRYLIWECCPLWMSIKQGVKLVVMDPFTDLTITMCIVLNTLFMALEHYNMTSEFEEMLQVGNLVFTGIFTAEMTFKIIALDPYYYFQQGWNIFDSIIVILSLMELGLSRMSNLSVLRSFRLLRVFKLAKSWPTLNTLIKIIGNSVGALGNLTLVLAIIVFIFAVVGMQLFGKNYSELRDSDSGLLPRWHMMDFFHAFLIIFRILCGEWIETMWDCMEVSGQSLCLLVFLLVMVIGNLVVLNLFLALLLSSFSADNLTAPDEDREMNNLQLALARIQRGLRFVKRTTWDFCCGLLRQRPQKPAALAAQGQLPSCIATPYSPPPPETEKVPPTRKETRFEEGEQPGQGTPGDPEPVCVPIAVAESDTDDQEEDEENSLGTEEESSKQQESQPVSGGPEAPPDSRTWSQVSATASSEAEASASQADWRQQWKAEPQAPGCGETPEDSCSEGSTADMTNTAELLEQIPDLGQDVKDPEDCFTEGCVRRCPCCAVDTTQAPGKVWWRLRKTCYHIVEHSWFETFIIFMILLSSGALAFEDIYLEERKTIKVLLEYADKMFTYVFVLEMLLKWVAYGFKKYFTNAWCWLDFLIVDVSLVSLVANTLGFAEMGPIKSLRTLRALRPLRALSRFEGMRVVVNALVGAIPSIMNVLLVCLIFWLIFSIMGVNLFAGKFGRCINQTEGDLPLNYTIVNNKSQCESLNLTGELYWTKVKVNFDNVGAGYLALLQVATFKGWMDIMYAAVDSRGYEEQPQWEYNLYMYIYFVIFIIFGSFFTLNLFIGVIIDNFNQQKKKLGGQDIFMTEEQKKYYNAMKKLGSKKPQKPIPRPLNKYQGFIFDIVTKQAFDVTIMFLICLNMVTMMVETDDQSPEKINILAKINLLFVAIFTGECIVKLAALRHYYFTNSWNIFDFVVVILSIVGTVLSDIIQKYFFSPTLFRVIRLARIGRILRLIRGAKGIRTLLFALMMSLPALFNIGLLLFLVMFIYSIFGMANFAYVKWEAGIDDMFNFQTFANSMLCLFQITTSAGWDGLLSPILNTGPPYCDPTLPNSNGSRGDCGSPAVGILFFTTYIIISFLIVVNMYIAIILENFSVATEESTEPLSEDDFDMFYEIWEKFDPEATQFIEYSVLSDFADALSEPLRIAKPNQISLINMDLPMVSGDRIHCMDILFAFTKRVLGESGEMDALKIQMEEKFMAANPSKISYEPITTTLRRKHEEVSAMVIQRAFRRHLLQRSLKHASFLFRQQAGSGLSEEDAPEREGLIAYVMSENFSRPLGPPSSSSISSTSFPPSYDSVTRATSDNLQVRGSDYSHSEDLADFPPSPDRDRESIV

Compound: FC(F)(F)c1nccc2cc(Nc3n[nH]c4ncccc34)ccc12
- half-life [1]: 3.98 h
- logP [2]: 3.78
- IC50 (Cytochrome P450 3A4 [3]): > 30 µM
- Vd [4]: 3 L/kg
- Cmax [5]: 260 nM
- CLint scaled at 1 µM [6]: 18.1 mL/min/kg
- Cmax [7]: 1100 nM
- Kp uu at 1 h [8]: 0.07
- CLint scaled at 1 µM [9]: 8.8 mL/min/kg
- Activity [10]: Not Active
- solubility [11]: 9 µg/mL (≈ 27.3 µM)
- IC50 (Cytochrome P450 2C9): > 30 µM
- half-life [12]: 1.05 h
- EC50 [13]: > 10 µM
- Activity (Cytochrome P450 3A4 [14]): Not Active
- Kp at 24 h [15]: 0.78
- Tmax [16]: 1 h
- EC50 [17]: > 10 µM
- AUC(0-inf) [18]: 2.81 µM·h
- clearance [19]: 31.6 mL/min/kg
- Activity [20]: Non-Toxic
- AUC(0-inf) [21]: 9.66 µM·h
- inhibition at 10 µM (Kv4.3/KChIP2): < 50%
- inhibition at 10 µM (Kv1.5): < 50%
- half-life [22]: 2.98 h
- inhibition at 10 µM (Nav1.5): < 50%
- Kp uu at 24 h [23]: 0.09
- inhibition at 10 µM (hERG (KCNH2)): < 50%
- clearance [24]: 37.7 mL/min/kg
- fraction unbound at 24 h [25]: > 0.001
- Emax [26]: 132%
- Activity [27]: Not Active
